# Bioassay records: PubChem, Columbia University Molecular Screening Center
# The entries come from a sample that favours hits as a whole.
# INS promoter act: activators of insulin promoter-driven GFP, primary screen, imaging, TRM-6 cells (human fetal islet line), eGFP reporter, cell count; plate-scaled: unstimulated 0, stimulated control 100; AID 1296, 2008; 130,000 compounds, 0.81% hits; activation, % at 2 µM;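 active = activation at 2 µM above a set limit, confirmed on inspection of the cell images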;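 also: share of cells whose green reporter signal exceeds an intensity cutoff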
#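 Assay system: TRM-6 human fetal islet cells, insulin promoter–eGFP reporter; Also added: 0.75 µM tamoxifen as reporter inducer; Schedule: 15 h tamoxifen pre-treatment, 48 h compound treatment at 37 °C; Signal: fixed-cell fluorescence microscopy, eGFP plus Hoechst; Read-out: percent activation from GFP-positive cell fraction; Control set: stimulated and unstimulated wells.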
# * hit, by the source's call.
SMILES,INS promoter act
CCCN(Cc1cc2ccc(C)cc2[nH]c1=O)S(=O)(=O)c1ccccc1,-3
Brc1ccc(CSc2nnc(-c3ccccn3)n2Cc2ccco2)cc1,0
COC1(OC)C(/C=C/c2ccc(Cl)cc2)C(C#N)(C#N)C1(OC)OC (stereo unspecified),-59
Nc1ccc2nc(SCc3cccc(F)c3)sc2c1,-78
Cc1cc(CNC(=O)Cc2ccc(F)cc2)c2ccccc2n1,-6
Cc1ccc(S(=O)(=O)Nc2ccccc2C(N)=O)cc1,403*
Cn1c2c(c3ccccc31)CC/C2=N\O,-4
CN(C(=O)CSc1nc(-c2ccccc2)cn1N)C(c1ccccc1)c1ccccc1,82*
CSc1nc(C)cc(/C=C\c2ccccc2)c1C#N,107
CCOC(=O)c1c(C)oc2ccc(OC(=O)c3cccs3)cc12,7
CC(C)Oc1ccc(Cc2c(O)nc(NCCCN(C)C)[nH]c2=O)cc1,8
Cc1nn2c(-c3ccccc3)nnc2c2ccccc12,450*
O=S1(=O)CCN(OCc2ccc(Cl)cc2)CC1,-7
Cc1ccc(OCCCC(=O)NC(C)c2ccccc2)cc1 (stereo unspecified),0
COC(=O)N/N=C/c1cccc(OCCSc2ccc(Cl)cc2)c1,-8
Cc1ccc(CCNC(=O)C2CCN(S(=O)(=O)c3cccc4nsnc34)CC2)cc1,7
O=C(CCCN1C(=O)c2ccccc2C1=O)Nc1cccnc1,-10
CCCSc1nnc(CN2CCOCC2)n1C,419*
Cc1cccc(N2C(S)=C(C#N)C(=O)NC23CCCCC3)c1,0
COc1ccc(-c2nc(=S)c3c([nH]2)Oc2ccc(C)cc2C3)cc1O,4
Clc1ccc(CSc2nnc(CNc3cccc(Cl)c3)o2)cc1,-9
Cc1ccc(OC(=O)c2sc(Cl)nc2C)cc1C,7
CCCCOc1ccc(NC(=O)C2OC3OC(C)(C)OC3C3OC(C)(C)OC23)cc1 (stereo unspecified),-6
CCN1CCN(CCCNC(=O)c2ccc(/C=C3/Sc4ccccc4N(Cc4ccccc4F)C3=O)cc2)CC1,-6
COC(=O)C1CCCN1C(=O)COc1ccc(Br)cc1Cl (stereo unspecified),438*
SMILES,INS promoter act
Cc1c(C(=O)Oc2cccc3ccccc23)cnn1-c1ccccc1,-1
Oc1ccc(CN2CCCCC2)c2cccnc12,389
COc1cc(N2CCCC2)c(OC)cc1/C=C(/C#N)c1ccc(Br)cc1,87*
COc1ccccc1OCCSc1nnc(C)n1-c1ccccc1,83*
O=C(COC(=O)[C@H](Cc1c[nH]c2ccccc12)NC(=O)c1cccs1)NCc1ccccc1,-3
CCC(=O)N/C(=N/c1nc(C)cc(C)n1)Nc1cccc(OC)c1,-7
COC(=O)c1cc(COC(=O)c2nc3nc(C)cc(C)n3n2)oc1C,-8
COC(=O)Cn1c(=NC(=O)c2cc(OC)cc(OC)c2)sc2cc(OC)ccc21,-3
S=C1NCCOCCNC(=S)NCCOCCOCCOCCN1,6
CC1CCN(C(=O)C2CCN(CC(C)c3ccccc3)CC2)CC1 (stereo unspecified),368
CC(C)C[C@@H]1NC(=O)[C@H](Cc2ccc(O)cc2)NC(=O)c2cc([N+](=O)[O-])cc(I)c2NCCC[C@@H](C(N)=O)NC1=O,5
O=C(CCCc1nc2ccccc2s1)NCc1ccccc1F,-7
Cc1cc(C)n(-c2nc3ccccc3nc2N2CCN(C(=O)c3ccc(Cl)cc3)CC2)n1,-5
Cc1cccc(NS(=O)(=O)c2ccc3c(c2)OCCO3)c1,-7
S=C(c1ccc(-c2ccc(Cl)cc2)o1)N1CCCCC1,7
Cc1cc(C(=O)OCC(=O)Nc2ccc(F)cc2)c(C)o1,-7
COc1ccc(NC(=O)CCCn2cc([N+](=O)[O-])cn2)cc1,0
CSc1nc(C)cc(OCCNS(=O)(=O)c2ccc(C)cc2)n1,287
Cc1ccc(-c2nc(N/N=C/c3cccc([N+](=O)[O-])c3)c3ccccc3n2)cc1,2
CCCC(=O)NC(c1ccco1)c1c(O)ccc2ccccc12 (stereo unspecified),133*
Cc1ccc(S(=O)(=O)NCC(c2cccnc2)N(C)C)cc1 (stereo unspecified),9
CC(C)(C)c1ccc(Cn2nc(CC(=O)O)c3ccccc3c2=O)cc1,272*
CCOC(=O)c1ccc(-c2c(C(=O)OCC)oc3cc(O)c(CC)cc3c2=O)o1,-8
Fc1ccc(C2c3[nH]c4ccccc4c3CCN2Cc2cccn2-c2ncccn2)cc1 (stereo unspecified),-7
Cc1ccc(C(=O)N/N=C/c2ccc([N+](=O)[O-])s2)cc1,8
CC(Oc1ccc(Cl)cc1Cl)c1ccn[nH]1 (stereo unspecified),306*
Cc1ccc(NC(=O)c2ccc(OC(=O)COc3ccc(Cl)c(C)c3)cc2)cc1,-4
COc1ccc(NC2CC(=O)N(c3cccc(C)c3)C2=O)cc1 (stereo unspecified),600*
